A word on the pKd: it is the Kd on a negative log10 scale, so that one unit is a factor of ten. Low values mean a large Kd, high ones a small Kd.

Here are results for 5 molecules from publication PMC6281781 (Structure (London, England : 1993), 2018).

Experiment [1] concerns PACSIN3 SH3 domain. Nature of the experiment: NMR 1H,15N-HSQC chemical shift titration with PACSIN3 SH3 domain. The format is binding, chicken. The following applies: for affinity for PACSIN3 SH3 domain relative to wildtype (in words): mutations in the TRPV4-PRR, interaction not fully abolished, Fig. S6, Table S1. The essentials:
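Chicken PACSIN3 SH3 domain (N-terminal His6) was 15N-labelled in E. coli minimal medium and purified by NiNTA then Superdex75 SEC. It was held at 250 μM in 10 mM Tris pH7, 100 mM NaCl and titrated from concentrated stocks with peptide (wildtype, AAWAA, P128A or P128A/P129L) and/or lipid, with the second ligand added sequentially. HSQC shifts were fitted for KD.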

Experiment [2] addresses chicken PACSIN3 SH3 domain (chicken). Nature of the experiment: NMR titration.
For experiment [3], the target named is chicken PACSIN1 SH3 domain (chicken). Nature of the experiment: NMR titration.

pKd: −log10 of the molar value.

With `CCCCCCCC(=O)OC[C@H](COP(=O)(O)O[C@@H]1[C@H](O)[C@H](O)[C@@H](OP(=O)(O)O)[C@H](OP(=O)(O)O)[C@H]1O)OC(=O)CCCCCCC` [PIP2, diC8-PI(4,5)P2, reference compound], the “interaction with PACSIN3 SH3 domain (in words)” value in experiment [1] (PIP2 added to isolated 15N-PACSIN3 SH3, no chemical shift changes in 1H,15N-HSQC) was “does not interact”.
With “P128A/P129L: TRPV4 N-terminal peptide with double mutation P128A/P129L in the PRR (ENKRWRRRVVEKPVAGTKGPAPNALPILKV; left off: His6-SUMO, N-terminal, cleaved)”, the “affinity for PACSIN3 SH3 domain relative to wildtype (in words)” value in experiment [1] is on record as “weakened”.
In the case of “P128A: TRPV4 N-terminal peptide with single P128A mutation in the PRR (ENKRWRRRVVEKPVAGTKGPAPNAPPILKV; left off: His6-SUMO, N-terminal, cleaved)”, the “affinity for PACSIN3 SH3 domain relative to wildtype (in words)” value in experiment [1] is listed as “weakened”.
For “chicken TRPV4 PIP2 binding domain plus proline rich region peptide (PBD-PRR, residues 105-134) (from UniProt A0A1D5PXA5 105-134)”, in experiment [2], the pKd was 4.13.
Regarding “chicken TRPV4 proline rich region peptide (PRR, residues 121-134), native sequence (from UniProt A0A1D5PXA5 121-134)”, the pKd in experiment [2] is 4.16; in experiment [3] it was 4.29.
